CHRM5 agonist = agonists of human muscarinic M5 receptor (CHRM5); 360,000 tested, 0.19% active; P08912; AID 624037; activation, % at 3 µM; CHO-K1 hM5 cells, Fluo-8 calcium fluorescence; 0% DMSO wells, 100% maximal acetylcholine response;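 active = activation above the run's mean over test compounds plus 3 SD, cut at about 23% in these data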;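 note: signal is peak over basal fluorescence ratio across the kinetic read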
Target sequence (P08912 whole entry, looked up): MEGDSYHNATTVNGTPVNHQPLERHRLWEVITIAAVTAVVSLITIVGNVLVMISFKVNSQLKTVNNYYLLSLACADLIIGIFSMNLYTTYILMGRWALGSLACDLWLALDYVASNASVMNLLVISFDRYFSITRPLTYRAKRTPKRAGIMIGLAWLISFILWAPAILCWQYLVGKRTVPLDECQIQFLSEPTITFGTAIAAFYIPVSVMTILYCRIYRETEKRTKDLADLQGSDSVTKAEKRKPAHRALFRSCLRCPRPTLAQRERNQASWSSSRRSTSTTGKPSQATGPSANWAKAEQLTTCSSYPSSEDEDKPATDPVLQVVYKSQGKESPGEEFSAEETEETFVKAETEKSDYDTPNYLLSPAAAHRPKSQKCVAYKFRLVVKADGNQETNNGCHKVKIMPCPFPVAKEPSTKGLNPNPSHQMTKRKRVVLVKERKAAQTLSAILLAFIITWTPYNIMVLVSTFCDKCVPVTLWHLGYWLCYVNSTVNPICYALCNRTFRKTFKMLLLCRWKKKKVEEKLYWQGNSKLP
CHRM4 agonist = CHRM4 agonism in calcium assay; CHO-K1 hM4/Gqi5, Fluo-8 calcium fluorescence; vehicle 0%, full acetylcholine response 100%; activation, % at 3 µM; 360,000 tested, 0.14% active;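 active = activation above the run mean over all test wells plus 3 SD, cut at about 32% in these data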;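 note: peak over basal fluorescence ratio per well then scaled between controls; 0% = DMSO wells and 100% = acetylcholine at EC100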
M4 antag = blocks acetylcholine activation of human M4 receptor; 360,000 tested, 0.73% active; CHO-hM4 cells, ACh EC80, Fluo-8 calcium fluorescence; AID 624125; P08173; inhibition, % at 3 µM;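 active = inhibition above its plate's cutoff, the mean inhibition of sample wells plus 3 SD, cut at about 27% in these data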;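 note: 0% = acetylcholine EC80 with DMSO and 100% = DMSO without agonist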
CHRM5 antagonist = antagonists of human muscarinic M5 receptor (CHRM5). 360,000 tested, 0.59% active. AID 624040. CHO-hM5 cells, Fluo-8 calcium fluorescence, ACh EC80. inhibition, % at 3 µM;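 active = inhibition above a per-plate cutoff, the mean of that plate's test compounds plus 3 SD, cut at about 27% in these data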;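 note: 0% = acetylcholine EC80 with DMSO and 100% = DMSO without agonist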
CHRM4 PAM = CHRM4 positive allosteric modulation; AID 624126; activation, % at 3 µM; P08173; CHO-K1 hM4/Gqi5, Fluo-8 calcium fluorescence, ACh EC20; 0% = ACh EC20, 100% = maximal ACh; 360,000 tested, 0.4% active;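 active = activation above its plate's cutoff, the mean activation of sample wells plus 3 SD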
M5 PAM = CHRM5 positive allosteric modulation | activation, % at 3 µM | CHO-K1 hM5, Fluo-8 calcium, ACh EC20 PAM; 0% = ACh EC20, 100% = ACh EC100 | 360,000 tested, 0.3% active | P08912;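 active = activation above the run cutoff, the mean activation of all test compounds plus 3 SD, cut at about 18% in these data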
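Assay system: CHO-K1 hM5 cells / Incubation: Fluo-8 loading 80 min at 37 °C plus 30 min room temperature / Technique: Fluo-8 calcium dye fluorescence, kinetic read / Repeats: single replicate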
Numbers without * were called inactive. Rows were chosen to be rich in hits. Some 1.9% of all compounds tested hit in one or more screens of this group.

SMILES	CHRM5 agonist	CHRM4 agonist	M4 antag	CHRM5 antagonist	CHRM4 PAM	M5 PAM
COc1ccc(Br)c(Cn2c(C)c(C(=O)NCc3cccc([N+](=O)[O-])c3)sc2=O)c1	1	5	31*	2	-16	-12
Cc1ccccc1C(=O)Nc1cc(NC(=O)c2ccccc2C)cc(C(=O)O)c1	0	0	-20	-5	4	12
CC(C(=O)N1CCCC1)N(c1ccc(Cl)cc1)S(C)(=O)=O (stereo unspecified)	-1	0	13	4	-4	0
O=C(NC1CCCC1)C(C1CC1)n1c(C2CC2)nc2ccccc21 (stereo unspecified)	0	1	-13	0	23*	3
Cc1ccsc1C(=O)N1CCN(S(=O)(=O)c2cccs2)CC1	-5	2	-4	6	0	0
COc1cc(/C=C/C(=O)OC(C)C(=O)NC2CCCCC2C)cc(Cl)c1OC (stereo unspecified)	1	-1	1	12	0	-1
Cc1cc(C)c(Nc2ncnc(N)n2)c(C)c1	-3	-2	100*	5	-74	4
O=C(Nc1ccc(Br)cc1)c1ccc(F)c(S(=O)(=O)NCc2cccs2)c1	9	12	24	38*	-10	-18
CC(O)[C@H]1CNC(=O)C(=O)N1CCc1cccc(F)c1 (stereo partly specified)	6	0	-2	5	-2	-1
COc1ccc(-c2cc(C(=O)N3CCN(c4ccccc4O)CC3)c3ccccc3n2)cc1	2	24	29*	18	-11	-35
O=C(O)CCN1CC2([N+](=O)[O-])CC=C(OCCO)C([N+](=O)[O-])(C1)C2 (stereo unspecified)	-2	0	0	8	0	-4
Cc1ccc(Cl)cc1NC(=O)CCC(=O)Nc1cc(Cl)ccc1C	-4	1	-3	-4	8	24*
CC(=O)OCCNc1cc(Sc2nc3ccccc3[nH]2)c2nonc2c1[N+](=O)[O-]	-3	2	41*	20	-5	-6
CC1=CC(C)(C)NC(=S)N1c1ccccc1C	0	1	12	16	-5	-2
C/C(=N/NC(=O)CN1CCN(Cc2ccccc2)CC1)c1ccc([N+](=O)[O-])cc1	-4	1	1	0	-3	9
Cc1cc(SCC(=O)NCC2CCCO2)nc2ccccc12 (stereo unspecified)	23*	8	7	3	-4	0
CCCC1(C(=O)OCC)NC(c2cc(OC)c(OC)c(OC)c2)C2C(=O)N(CC)C(=O)C21 (stereo unspecified)	1	2	-3	-5	35*	-1
COc1cc(N=C2C(=O)N3c4c(cccc42)C(C)=CC3(C)C)cc(OC)c1	27*	2	-17	-11	10	4
Cn1c(SCc2c(Cl)cccc2Cl)nnc1-c1ccc2nonc2c1	-11	11	24	3	26*	0
Cc1ccc(/C(O)=C2\C(=O)C(=O)N(Cc3cccnc3)C2c2ccccc2[N+](=O)[O-])cc1 (stereo unspecified)	-2	-2	4	-6	18	9
COc1ccc(CCNC(=O)CSc2nn3c(=O)c(C)nnc3s2)cc1OC	-5	0	-5	0	17*	0
CN(C(=O)CCNC(=O)Cn1cnc2ccccc2c1=O)c1ccc(Br)cc1	0	1	9	6	-4	0
COc1ccc(Cl)cc1-n1c(=S)sc2c(=O)[nH]c(SCC(=O)C(C)(C)C)nc21	1	4	-6	10	-2	-6
CC(C)CNC(=O)c1ccc(C2SCC(=O)N2Cc2ccccc2)cc1 (stereo unspecified)	-11	1	47*	-3	-25	-20
O=c1c2ccccc2oc2nc(-c3ccco3)n(Cc3ccccc3)c(=O)c12	-3	1	13	3	10	37*
SMILES	CHRM5 agonist	CHRM4 agonist	M4 antag	CHRM5 antagonist	CHRM4 PAM	M5 PAM
Cc1ccccc1N1CC(=O)N(c2ccccc2C)CC1=O	-2	2	9	-8	20*	-5
O=C(CN1CCN(C(=O)CNC(=O)c2ccc3c(c2)OCO3)CC1)Nc1cccc(F)c1	1	1	-17	-8	8	19*
CC(=O)c1ccc(NS(=O)(=O)c2cccc(C(=O)Nc3ccccc3C(=O)O)c2)cc1	6	-1	-21	-7	14*	11
O=C(NC(Nc1nc2ccc([N+](=O)[O-])cc2s1)(C(F)(F)F)C(F)(F)F)c1cccnc1	9	14	8	26	-7	-15
CC(NC(=O)COC(=O)CCC(=O)c1ccc(F)cc1)c1ccccc1 (stereo unspecified)	-1	2	-4	8	21	7
O=C1NC2c3ccccc3C(=O)N2c2c1cnn2-c1ccccc1 (stereo unspecified)	-1	2	-4	-5	18*	3
CC(=O)c1ccccn1	2	1	-10	3	1	0
COc1cc(/C=C2\COC/C(=C\c3ccc(O)c(OC)c3)C2=O)ccc1O	-12	11	6	10	-8	-16
Cc1cc(C(=O)CSc2nc(N)cc(=O)[nH]2)c(C)n1CC1CCCO1 (stereo unspecified)	0	1	6	23	-2	-2
O=C1CCC(C(=O)Nc2cc(C(F)(F)F)ccc2-n2cncn2)=NN1	4	0	5	-2	1	0
COc1cc2nc(N3CCN(C(=O)c4ccco4)CC3)nc(N)c2cc1OC	2	9	-9	-4	-13	3
CCc1ccc2c(c1)/C(=C/C(=O)c1cccs1)C(=O)N2	25*	5	23	18	-19	7
CCO[C@@H]1OC(C(N)=O)=C[C@H](C2CC2)[C@H]1CCCO	2	1	7	12	-1	-12
C/C(=N/NC(=O)c1ccncc1)c1ccc(NC(=O)c2ccc(Cl)cc2Cl)cc1	-2	8	-6	3	0	-3
COc1ccc(C2=NOC(Cn3nc(C(=O)NCc4ccccc4OC)cc3-c3ccccc3)C2)cc1 (stereo unspecified)	2	19	30*	20	-12	-37
COc1cc2c(cc1NC(=O)CN1CCN(S(=O)(=O)c3ccc(C)cc3)CC1)oc1ccccc12	-1	1	-8	9	22*	-1
